Assay results from ChEMBL document CHEMBL3045605, “Synthesis and anticancer evaluation of novel 3,5-diaryl-thiazolo[4,5-d]pyrimidin-2-one derivatives” (2013).

Experiments:
Format in all cases: functional
[1] = tested on: HCC 2998; assay: Anticancer activity against Homo sapiens (human) HCC2998 cells assessed as cell growth at 10 uM by SRB assay; conditions: read-out: Activity
Method in brief: (§1)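 NCI 60-cell human tumour panel (nine cancer types) screened at one concentration, 10−5 M. Cell growth estimated by sulforhodamine B protein staining and reported as percent growth of treated cells relative to untreated controls.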

[2] = tested on: SNB-19; assay: Anticancer activity against Homo sapiens (human) SNB19 cells by SRB assay
Method in brief: (§2)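 Five-dose NCI 60-cell-line panel testing at tenfold dilutions from 10−4 to 10−8 M, with growth read by sulforhodamine B protein staining. For each cell line: GI50 is the molar concentration giving half growth inhibition; TGI is total growth inhibition (cytostatic); LC50 is the molar concentration killing 50% of the initial cells (cytotoxic).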

[3] = tested on: DU-145; assay: Anticancer activity against Homo sapiens (human) DU145 cells assessed as cell growth at 10 uM by SRB assay; conditions: read-out: Activity; method in brief: as §1
[4] = tested on: PC-3; assay: Anticancer activity against Homo sapiens (human) PC3 cells by SRB assay; method in brief: as §2
[5] = tested on: MDA-MB-468; assay: Anticancer activity against Homo sapiens (human) MDA-MB-468 cells by SRB assay; method in brief: as §2
[6] = tested on: NCI-H522; assay: Anticancer activity against Homo sapiens (human) NCI-H522 cells assessed as cell growth at 10 uM by SRB assay; conditions: read-out: Activity
Method in brief: (§3)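 Single-dose screen in the NCI 60-human-tumour-cell-line panel (nine cancer types) at 10−5 M. Cell growth was estimated by sulforhodamine B protein staining and reported as percent growth of treated cells relative to untreated controls.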

[7] = tested on: NCI/ADR-RES; assay: Anticancer activity against Homo sapiens (human) NCI/ADR-RES cells assessed as cell growth at 10 uM by SRB assay; conditions: read-out: Activity; method in brief: as §3
[8] = tested on: NCI-H23; assay: Anticancer activity against Homo sapiens (human) NCI-H23 cells assessed as cell growth at 10 uM by SRB assay; conditions: read-out: Activity; method in brief: as §3
[9] = tested on: UACC-62; assay: Anticancer activity against Homo sapiens (human) UACC62 cells by SRB assay
Method in brief: (§4)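 NCI five-dose follow-up on the 60-line human tumour panel at tenfold dilutions from 10−4 to 10−8 M, with growth read by sulforhodamine B protein assay against untreated controls. For each cell line, GI50 (half growth inhibition), TGI (total growth inhibition) and LC50 (50% death of initial cells) are calculated as molar concentrations.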

[10] = tested on: HCT-15; assay: Anticancer activity against Homo sapiens (human) HCT15 cells assessed as cell growth at 10 uM by SRB assay; conditions: read-out: Activity; method in brief: as §1
[11] = tested on: MOLT-4; assay: Anticancer activity against Homo sapiens (human) MOLT4 cells by SRB assay; method in brief: as §2
[12] = tested on: HOP-92; assay: Anticancer activity against Homo sapiens (human) HOP92 cells assessed as cell growth at 10 uM by SRB assay; conditions: read-out: Activity; method in brief: as §1
[13] = tested on: ACHN; assay: Anticancer activity against Homo sapiens (human) ACHN cells assessed as cell growth at 10 uM by SRB assay; conditions: read-out: Activity; method in brief: as §1
[14] = tested on: RXF 393; assay: Anticancer activity against Homo sapiens (human) RXF393 cells assessed as cell growth at 10 uM by SRB assay; conditions: read-out: Activity; method in brief: as §3
[15] = tested on: HL-60(TB); assay: Anticancer activity against Homo sapiens (human) HL-60(TB) cells by SRB assay
Method in brief: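 NCI panel of about 60 human tumour cell lines, tested at five tenfold dilutions from 10−4 to 10−8 M, with sulforhodamine B read-out. GI50 (molar concentration giving half growth inhibition), TGI (total growth inhibition) and LC50 (50% death of initial cells) were calculated for each cell line.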

[16] = tested on: RXF 393; assay: Anticancer activity against Homo sapiens (human) RXF393 cells by SRB assay; method in brief: as §2
[17] = tested on: UACC-257; assay: Anticancer activity against Homo sapiens (human) UACC257 cells assessed as cell growth at 10 uM by SRB assay; conditions: read-out: Activity
Method in brief: (§5)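 NCI 60-cell human tumour panel (leukemia, melanoma, lung, colon, CNS, breast, ovarian, prostate, renal lines) given a single 10−5 M dose. Growth is expressed as percent growth of treated cells relative to untreated controls, with cell growth/viability estimated by sulforhodamine B protein staining.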

[18] = tested on: Malme-3M; assay: Anticancer activity against Homo sapiens (human) MALME-3M cells assessed as cell growth at 10 uM by SRB assay; conditions: read-out: Activity; method in brief: as §1
[19] = tested on: LOX IMVI; assay: Anticancer activity against Homo sapiens (human) LOXIMVI cells assessed as cell growth at 10 uM by SRB assay; conditions: read-out: Activity; method in brief: as §1
[20] = tested on: LOX IMVI; assay: Anticancer activity against Homo sapiens (human) LOXIMVI cells by SRB assay
Method in brief: (§6)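 NCI 60-line panel, five tenfold dilutions from 10−4 to 10−8 M, growth read by sulforhodamine B staining against untreated controls. From the dose–response per line: GI50 (molar concentration giving half growth inhibition), TGI (molar concentration giving total growth inhibition, cytostatic) and LC50 (molar concentration killing 50% of initial cells, cytotoxic).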

[21] = tested on: HCT-116; assay: Anticancer activity against Homo sapiens (human) HCT116 cells assessed as cell growth at 10 uM by SRB assay; conditions: read-out: Activity; method in brief: as §1
[22] = tested on: A549; assay: Anticancer activity against Homo sapiens (human) A549/ATCC cells assessed as cell growth at 10 uM by SRB assay; conditions: read-out: Activity; method in brief: as §1
[23] = tested on: UACC-257; assay: Anticancer activity against Homo sapiens (human) UACC257 cells by SRB assay; method in brief: as §4
[24] = tested on: U-251; assay: Anticancer activity against Homo sapiens (human) U251 cells assessed as cell growth at 10 uM by SRB assay; conditions: read-out: Activity; method in brief: as §5
[25] = tested on: SF-268; assay: Anticancer activity against Homo sapiens (human) SF268 cells assessed as cell growth at 10 uM by SRB assay; conditions: read-out: Activity; method in brief: as §3
[26] = tested on: OVCAR-4; assay: Anticancer activity against Homo sapiens (human) OVCAR4 cells by SRB assay; method in brief: as §2
[27] = tested on: NCI-H460; assay: Anticancer activity against Homo sapiens (human) NCI-H460 cells by SRB assay; method in brief: as §2
[28] = tested on: HCC 2998; assay: Anticancer activity against Homo sapiens (human) HCC2998 cells by SRB assay; method in brief: as §6
[29] = tested on: CCRF-CEM; assay: Anticancer activity against Homo sapiens (human) CCRF-CEM cells assessed as cell growth at 10 uM by SRB assay; conditions: read-out: Activity; method in brief: as §1
[30] = tested on: TK-10; assay: Anticancer activity against Homo sapiens (human) TK10 cells by SRB assay; method in brief: as §4
[31] = tested on: SF-539; assay: Anticancer activity against Homo sapiens (human) SF539 cells by SRB assay; method in brief: as §2
[32] = tested on: OVCAR-5; assay: Anticancer activity against Homo sapiens (human) OVCAR5 cells assessed as cell growth at 10 uM by SRB assay; conditions: read-out: Activity; method in brief: as §3
[33] = tested on: HOP-62; assay: Anticancer activity against Homo sapiens (human) HOP62 cells by SRB assay; method in brief: as §6
[34] = tested on: SK-MEL-5; assay: Anticancer activity against Homo sapiens (human) SK-MEL-5 cells by SRB assay; method in brief: as §2
[35] = tested on: SW-620; assay: Anticancer activity against Homo sapiens (human) SW620 cells by SRB assay; method in brief: as §4
[36] = tested on: MCF7; assay: Anticancer activity against Homo sapiens (human) MCF7 cells by SRB assay; method in brief: as §6
[37] = read-out: pLC50 (the source's name) (converted)

O=c1sc2c(Cl)nc(-c3ccccc3)nc2n1-c1ccccc1
growth at 10 µM [1]: 90% | GI50 [2]: 41.7 µM | growth at 10 µM [3]: 34% | GI50 [4]: 3.31 µM | CC50 [4, 37]: 81.3 µM | TGI ([4]; read-out: pTGI (converted)): 14.5 µM | GI50 [5]: 3.63 µM | growth at 10 µM [6]: -65% | growth at 10 µM [7]: 66% | growth at 10 µM [8]: 20% | GI50 [9]: 20 µM | growth at 10 µM [10]: 28% | GI50 [11]: 12.9 µM | growth at 10 µM [12]: 24% | growth at 10 µM [13]: 42% | growth at 10 µM [14]: -4% | GI50 [15]: 5.89 µM | GI50 [16]: 2.4 µM | LC50 [16]: 38 µM | TGI ([16]; read-out: pTGI (converted)): 8.91 µM | growth at 10 µM [17]: 48% | growth at 10 µM [18]: 62% | growth at 10 µM [19]: -44% | GI50 [20]: 2.04 µM | CC50 [20, 37]: 18.2 µM | TGI ([20]; read-out: pTGI (converted)): 4.79 µM | growth at 10 µM [21]: -53% | growth at 10 µM [22]: 87% | GI50 [23]: 8.91 µM | TGI ([23]; read-out: pTGI (converted)): 31.6 µM | growth at 10 µM [24]: 20% | growth at 10 µM [25]: 52% | GI50 [26]: 5.01 µM | TGI ([26]; read-out: pTGI (converted)): 35.5 µM | GI50 [27]: 25.1 µM | GI50 [28]: 81.3 µM | growth at 10 µM [29]: 23% | GI50 [30]: 10.5 µM | GI50 [31]: 11 µM | growth at 10 µM [32]: 90% | GI50 [33]: 3.63 µM | CC50 [33, 37]: 72.4 µM | TGI ([33]; read-out: pTGI (converted)): 15.5 µM | GI50 [34]: 15.5 µM | GI50 [35]: 2.75 µM | TGI ([35]; read-out: pTGI (converted)): 9.12 µM | GI50 [36]: 64.6 µM
